Results taken from ChEMBL document CHEMBL4342467, “Discovery of a Novel Dual-Target Inhibitor of ERK1 and ERK5 That Induces Regulated Cell Death to Overcome Compensatory Mechanism in Specific Tumor Types” (J Med Chem, 2020).
Calls of active or inactive are those of the source. No cut-off for these calls is given here.

Legend:
MKN-74 [1] = assay: Induction of autophagy in human MKN74 cells assessed as increase in LC3-2 expression at 0.5 uM measured after 24 hrs in presence of autophagy inhibitor 3-methyladenine by Western blot analysis; assay type: functional, cell-based
How it was run: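 MKN-74 cells given 0.5 μM for 24 h with or without 3-MA; LC3 and p62 immunoblotted.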

[2] = AUC (0 to t) in Sprague-Dawley rat at 10 mg/kg, po by LC-MS analysis; assay type: ADME, organism-based; conditions: in vivo
How it was run: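 Rats, two groups of 3; single i.v. dose 1 mg/kg or oral dose 10 mg/kg. Plasma concentration-time profiles used to derive T1/2, Tmax, Cmax, AUC0-t, AUC0-∞ and oral bioavailability. Data from triplicate testing, ± standard deviation.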

[3] = target: Mitogen-activated protein kinase; ERK1/ERK2 (Homo sapiens) (UniProt P27361+P28482); assay: Inhibition of ERK1/2 in human MKN74 cells assessed as reduction in ERK1/2 phosphorylation at T202/Y204 residue at 0.5 uM measured up to 24 hrs by Western blot analysis; assay type: cell-based
HL-60 = assay: Induction of cytoplasmic vacuolization in human HL60 cells; assay type: functional, cell-based
MKN-74 [4] = assay: Antitumor activity against human MKN74 cells xenografted in BALB/c mouse assessed as reduction in tumor volume at 50 mg/kg, po administered once daily for 16 days measured every 3 days during compound dosing; assay type: functional, organism-based
How it was run: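 Female nude mice bearing subcutaneous HL-60, MKN-74 or HeLa xenografts, 8 per group. Dosing was vehicle control or 50 mg/kg p.o. once daily for 16 days. Tumor volume followed over time, mean ± SEM.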

[5] = target: Mitogen-activated protein kinase 3 (Homo sapiens) (UniProt P27361); assay: Inhibition of wild-type human full length ERK1 (M1 to P379 residues) expressed in bacterial expression system at 1 uM by Kinomescan method relative to control
How it was run: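 KINOMEscan binding assays over a 100-kinase panel, with test compound at 1 μM. Results are given as % inhibition.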

Mus musculus = assay: In vivo inhibition of ERK5 in BALB/c mouse xenografted with human MKN74 cells assessed as reduction in ERK5 phosphorylation at 50 mg/kg, po administered once daily for 16 days measured post-last dose by Western blot analysis; assay type: functional, organism-based
How it was run: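 Two individual tumors excised from xenograft mice were lysed. ERK1/2, p-ERK1/2, ERK5 and p-ERK5 detected by western blot.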

[6] = Effect on Ras/Raf/MEK/ERK signaling in human MKN74 cells assessed as change in p38 phosphorylation at Thr180/Tyr182 residue at 0.5 uM measured up to 24 hrs by Western blot analysis; assay type: cell-based
How it was run: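 MKN-74 cells exposed to 0.5 μM for 0, 6, 12 and 24 h. Ras, Raf, p-MEK1/2, MEK1/2, p-JNK, JNK, p-p38 and p38 immunoblotted, with GAPDH as loading control.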

Sequence of Mitogen-activated protein kinase; ERK1/ERK2 (Homo sapiens) (P27361 whole entry, looked up): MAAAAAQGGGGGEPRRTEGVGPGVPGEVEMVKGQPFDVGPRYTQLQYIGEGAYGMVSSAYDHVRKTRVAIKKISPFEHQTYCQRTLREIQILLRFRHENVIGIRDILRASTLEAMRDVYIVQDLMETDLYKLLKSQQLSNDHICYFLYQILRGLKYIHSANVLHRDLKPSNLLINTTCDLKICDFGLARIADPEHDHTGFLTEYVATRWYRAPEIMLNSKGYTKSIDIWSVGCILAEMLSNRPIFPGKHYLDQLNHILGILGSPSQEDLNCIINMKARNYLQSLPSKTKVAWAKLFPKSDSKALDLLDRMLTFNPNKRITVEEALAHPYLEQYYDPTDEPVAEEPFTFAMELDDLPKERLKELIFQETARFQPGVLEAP
Sequence of Mitogen-activated protein kinase; ERK1/ERK2 (Homo sapiens) (P28482 whole entry, looked up): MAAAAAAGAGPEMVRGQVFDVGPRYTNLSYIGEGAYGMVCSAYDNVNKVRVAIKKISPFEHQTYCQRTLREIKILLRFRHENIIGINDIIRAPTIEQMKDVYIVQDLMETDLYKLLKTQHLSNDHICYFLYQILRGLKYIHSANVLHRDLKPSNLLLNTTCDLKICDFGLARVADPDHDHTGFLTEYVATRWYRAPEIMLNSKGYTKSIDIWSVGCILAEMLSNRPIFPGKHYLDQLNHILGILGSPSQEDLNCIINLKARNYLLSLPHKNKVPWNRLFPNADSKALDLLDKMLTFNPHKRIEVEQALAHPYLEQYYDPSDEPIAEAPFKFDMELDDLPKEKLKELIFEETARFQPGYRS
Sequence of Mitogen-activated protein kinase 3 (Homo sapiens) (P27361 whole entry, the tested form may be a part): as the sequence (P27361 whole entry, looked up) above

AUC(0-t) [2]: 5080 ng·h/mL | inhibition [3]: Active | inhibition [5]: 94%
Structure (SMILES): NC(=O)c1c(NC(=O)c2ccccc2Cl)sc2c1CCN(C(=S)Nc1ccccc1Cl)C2
Activity (MKN-74 [1]): inactive | Activity (HL-60): inactive | Activity (MKN-74 [4]): Active | inhibition (Mus musculus): Active | Activity [6]: inactive
